# Key:
# pooled HLM = assay: Glucuronidation of CA in pooled HLM; format: in vitro ADME, human; conditions: higher than phase I metabolism
# Summary of the method: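 Pooled human liver microsomes (1 mg/mL) with test compound 0.16–80 μM, UDPGA 3.5 mM, alamethicin 22 μg/mL, saccharolactone 4.4 mM and MgCl2 0.88 mM in Tris-HCl pH 7.4, 37 °C for 60 min. Phase I run in parallel with 1 mM NADPH. Metabolites quantified by UHPLC-UV (270 nm) as parent equivalents; kinetics fitted by model, CLint = Vmax/Km; triplicate.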
# UGT1A1 = biological target: T1, UGT1A1 (Homo sapiens, UniProt P22309); assay: Glucuronidation of CA by recombinant UGT1A1; format: in vitro ADME; conditions: formation of the glucuronide from CA
# T1 sequence (P22309 26-533): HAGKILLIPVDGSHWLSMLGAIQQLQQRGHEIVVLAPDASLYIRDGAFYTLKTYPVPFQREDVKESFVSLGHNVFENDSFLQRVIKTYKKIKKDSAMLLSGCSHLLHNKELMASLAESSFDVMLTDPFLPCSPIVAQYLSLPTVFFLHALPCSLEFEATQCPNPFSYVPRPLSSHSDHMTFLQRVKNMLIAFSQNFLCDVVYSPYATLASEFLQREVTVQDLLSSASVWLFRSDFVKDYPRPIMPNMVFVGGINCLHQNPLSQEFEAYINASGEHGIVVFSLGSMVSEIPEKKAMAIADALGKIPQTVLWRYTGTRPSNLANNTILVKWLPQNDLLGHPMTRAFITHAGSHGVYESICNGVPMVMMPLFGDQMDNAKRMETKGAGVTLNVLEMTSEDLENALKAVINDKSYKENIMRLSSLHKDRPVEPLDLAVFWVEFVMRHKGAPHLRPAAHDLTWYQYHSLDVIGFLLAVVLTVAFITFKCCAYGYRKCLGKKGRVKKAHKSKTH
# UGT1A8 = biological target: T2, UGT1A8 (Homo sapiens, UniProt Q9HAW9); assay: Glucuronidation of CA by recombinant UGT1A8; format: in vitro ADME; conditions: formation of the glucuronide from CA
# T2 sequence (Q9HAW9 26-530): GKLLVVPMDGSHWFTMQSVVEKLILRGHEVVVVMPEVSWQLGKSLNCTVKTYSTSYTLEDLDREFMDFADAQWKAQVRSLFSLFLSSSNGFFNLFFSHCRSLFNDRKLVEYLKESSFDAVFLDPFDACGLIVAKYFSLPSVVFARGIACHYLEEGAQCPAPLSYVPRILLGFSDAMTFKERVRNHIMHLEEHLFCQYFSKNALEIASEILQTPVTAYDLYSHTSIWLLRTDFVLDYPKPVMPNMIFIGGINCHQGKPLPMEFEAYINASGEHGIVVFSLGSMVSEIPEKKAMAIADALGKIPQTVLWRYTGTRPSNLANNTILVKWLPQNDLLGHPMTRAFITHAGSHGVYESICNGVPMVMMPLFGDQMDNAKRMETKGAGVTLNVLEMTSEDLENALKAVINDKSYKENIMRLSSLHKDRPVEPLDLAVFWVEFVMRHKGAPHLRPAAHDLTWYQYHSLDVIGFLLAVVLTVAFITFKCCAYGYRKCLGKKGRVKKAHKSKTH
# UGT1A9 = biological target: T3, UGT1A9 (Homo sapiens, UniProt O60656); assay: Glucuronidation of CA by recombinant UGT1A9; format: in vitro ADME; conditions: formation of the glucuronide from CA
# T3 sequence (O60656 26-530): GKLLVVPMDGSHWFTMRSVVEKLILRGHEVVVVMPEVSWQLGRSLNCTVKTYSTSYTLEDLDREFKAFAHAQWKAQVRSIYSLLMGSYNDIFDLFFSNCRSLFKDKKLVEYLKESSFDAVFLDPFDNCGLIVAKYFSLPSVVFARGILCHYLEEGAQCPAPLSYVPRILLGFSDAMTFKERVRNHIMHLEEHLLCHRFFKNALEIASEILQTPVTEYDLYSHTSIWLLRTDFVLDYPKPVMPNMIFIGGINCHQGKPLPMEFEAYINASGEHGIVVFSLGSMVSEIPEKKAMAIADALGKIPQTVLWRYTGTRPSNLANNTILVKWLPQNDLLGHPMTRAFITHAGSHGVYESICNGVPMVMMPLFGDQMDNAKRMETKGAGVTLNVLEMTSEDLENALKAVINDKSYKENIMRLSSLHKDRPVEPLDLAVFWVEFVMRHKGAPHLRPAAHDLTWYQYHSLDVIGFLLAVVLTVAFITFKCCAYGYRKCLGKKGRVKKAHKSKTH
# [1] = tested on: recombinant human UGT isoforms; assay: Reaction phenotyping with twelve recombinant UGT isoforms; format: in vitro ADME
# CYP2C8 = biological target: T4, CYP2C8 (Homo sapiens, UniProt P10632); format: in vitro ADME; conditions: panel of HLMs (n = 9), substrate 10 μM, p = 0.001
# T4 sequence (P10632 1-490): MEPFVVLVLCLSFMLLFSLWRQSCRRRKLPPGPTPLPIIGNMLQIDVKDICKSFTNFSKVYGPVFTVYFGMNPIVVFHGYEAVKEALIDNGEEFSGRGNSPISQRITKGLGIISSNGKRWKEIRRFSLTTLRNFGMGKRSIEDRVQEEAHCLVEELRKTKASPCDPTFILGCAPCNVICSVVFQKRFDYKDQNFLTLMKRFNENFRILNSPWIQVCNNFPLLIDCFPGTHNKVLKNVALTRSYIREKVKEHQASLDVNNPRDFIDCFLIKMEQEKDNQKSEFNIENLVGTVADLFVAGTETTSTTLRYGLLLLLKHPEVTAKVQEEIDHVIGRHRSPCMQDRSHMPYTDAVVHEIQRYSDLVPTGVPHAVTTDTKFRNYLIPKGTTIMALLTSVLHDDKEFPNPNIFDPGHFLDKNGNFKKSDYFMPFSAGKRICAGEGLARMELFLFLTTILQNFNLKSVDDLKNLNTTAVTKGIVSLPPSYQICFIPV
# Summary of the method: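 Nine individual human liver microsomes (1 mg/mL) each incubated with test compound at 10 μM plus 1 mM NADPH, pH 7.4, 37 °C, 60 min. Oxidation rates correlated by linear regression (r) with each donor's paclitaxel 6-hydroxylation activity. p < 0.05 taken as significant.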
# human carboxylesterase 2 = conditions: ref Li et al., 2015, cited from earlier work
# [2] = tested on: HepG2 hepatocellular carcinoma cell line; conditions: cited from earlier work
# [3] = tested on: Hep3B hepatocellular carcinoma cell line; conditions: cited from earlier work
# [4] = rat, in vivo, cited from earlier work
# [5] = rat, in vivo; cited from earlier work
structure (smiles),measurement,setting,value
"CC(C)=CCC/C(C)=C/Cc1cc(-c2coc3cc(O)ccc3c2=O)ccc1O [CA, Corylifol A]",intrinsic clearance value of glucuronidation relative to phase I metabolism,pooled HLM,4 fold
same,CLint,UGT1A1,284.07 µL/min/mg
same,CLint,UGT1A8,135.59 µL/min/mg
same,CLint,UGT1A9,191.94 µL/min/mg
same,catalytic activity to CA-glucuronidation,"[1]; UGT1A1, 1A7, 1A8 and 1A9",strong catalytic activity
same,catalytic activity to CA-glucuronidation,"[1]; UGT1A3, 1A4, 2B4 and 2B7",weak catalytic activity
same,correlation (r) between CA-mono-oxidation and paclitaxel-6-hydroxylation,CYP2C8,0.921
same,IC50,"human carboxylesterase 2; read-out: IC50, human carboxylesterase 2",620 nM
same,Ki,"human carboxylesterase 2; read-out: Ki, human carboxylesterase 2",870 nM
same,"IC50, cytotoxic activity",[2],4.6 µg/mL
same,"IC50, cytotoxic activity",[3],13.5 µg/mL
same,maximal plasma concentration (Cmax) of CA,[4]; 2 g/kg,8.87 ng/mL
same,Cmax of CA,"[4]; po, 1.2 g/kg",1.70 ng/mL
same,distribution concentrations of CA at different nuclei,[5],260.63 to 493.29 ng·h/g

# Source: PMC7396962 (Xenobiotica; the fate of foreign compounds in biological …, 2020)
